Changes are numbered by the printed parent chain. Like-named read-outs stand apart in the source and are kept apart here.

Common to all, as to assay type: cell-based
One assay concerns the target T1, CLC-0 E166G mutant (Torpedo marmorata, UniProt P21564, C212S/E166G).
T1 sequence (P21564 1-805 E166G/C212S): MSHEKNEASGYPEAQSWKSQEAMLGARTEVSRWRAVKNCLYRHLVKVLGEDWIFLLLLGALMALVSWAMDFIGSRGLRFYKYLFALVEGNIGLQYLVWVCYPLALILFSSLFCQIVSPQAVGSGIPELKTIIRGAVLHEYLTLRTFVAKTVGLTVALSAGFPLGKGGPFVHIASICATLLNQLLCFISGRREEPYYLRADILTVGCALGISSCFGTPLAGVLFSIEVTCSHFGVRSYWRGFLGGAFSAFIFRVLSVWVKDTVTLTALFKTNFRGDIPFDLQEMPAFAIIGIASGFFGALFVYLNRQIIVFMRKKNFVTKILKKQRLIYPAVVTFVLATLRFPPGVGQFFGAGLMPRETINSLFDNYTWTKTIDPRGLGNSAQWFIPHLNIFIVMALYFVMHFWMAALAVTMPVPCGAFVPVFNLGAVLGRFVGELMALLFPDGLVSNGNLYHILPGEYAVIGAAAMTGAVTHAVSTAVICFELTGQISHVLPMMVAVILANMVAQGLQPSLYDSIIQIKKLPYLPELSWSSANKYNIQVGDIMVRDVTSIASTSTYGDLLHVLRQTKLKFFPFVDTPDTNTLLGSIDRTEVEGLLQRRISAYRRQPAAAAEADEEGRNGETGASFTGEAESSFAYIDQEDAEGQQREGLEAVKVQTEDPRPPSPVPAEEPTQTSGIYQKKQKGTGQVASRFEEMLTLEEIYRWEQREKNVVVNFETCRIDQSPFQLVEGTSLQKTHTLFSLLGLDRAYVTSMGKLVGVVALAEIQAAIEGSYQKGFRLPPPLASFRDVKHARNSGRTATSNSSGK
Particulars: read-out: Apparent affinity (K1/2). In outline: (§1)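 CLC-0 mutants in the C212S background were transfected into HEK293 cells with lipofectamine and recorded 1–3 d later as excised inside-out patches. Both sides held 130 mM NaCl, 5 mM MgCl2, 10 mM HEPES and 1 mM EGTA, pH 7.4. CPA was perfused continuously onto the cytoplasmic face. Steady-state current over the last 10 ms was normalized to bracketing blocker-free controls and fitted to a Langmuir function for K1/2. Values are mean ± SEM of ~4–6 patches.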

The target in another assay is T2, CLC-0 E166L mutant (Torpedo marmorata, UniProt P21564, C212S/E166L).
T2 sequence (P21564 1-805 E166L/C212S): T1 sequence (P21564 1-805 E166G/C212S) with G166L
Particulars: for IC50: read-out: Apparent affinity (K1/2). In outline:
as §1

The target in another assay is T3, CLC-0 E166W mutant (Torpedo marmorata, UniProt P21564, C212S/E166W).
T3 sequence (P21564 1-805 E166W/C212S): T1 sequence (P21564 1-805 E166G/C212S) with G166W
To be noted: read-out: Apparent affinity (K1/2). In outline:
as §1

On to `O=C(O)COc1ccc(Cl)cc1` [CPA, p-chlorophenoxy acetate], for which the IC50 on CLC-0 E166G mutant (−40 mV) is 300 ± 20 µM; at CLC-0 E166G mutant (−60 mV), 180 ± 10 µM; at CLC-0 E166G mutant (−80 mV) it was 140 ± 10 µM; on CLC-0 E166G mutant (−100 mV), 150 ± 10 µM; at CLC-0 E166G mutant (−120 mV), 180 ± 20 µM; at CLC-0 E166G mutant (−140 mV), 240 ± 30 µM. The IC50 was found to be 320 ± 30 µM on CLC-0 E166G mutant (−160 mV); 4640 ± 190 µM at CLC-0 E166L mutant (−40 mV); 2610 ± 80 µM at CLC-0 E166L mutant (−60 mV); 1460 ± 30 µM at CLC-0 E166L mutant (−80 mV); 800 ± 20 µM at CLC-0 E166L mutant (−100 mV); 470 ± 10 µM on CLC-0 E166L mutant (−120 mV). The IC50 was found to be 280 ± 10 µM at CLC-0 E166L mutant (−140 mV); 180 ± 10 µM on CLC-0 E166L mutant (−160 mV); 13200 ± 2100 µM at CLC-0 E166W mutant (−60 mV); 6660 ± 980 µM on CLC-0 E166W mutant (−80 mV); 3490 ± 410 µM on CLC-0 E166W mutant (−100 mV); 1860 ± 220 µM on CLC-0 E166W mutant (−120 mV). The IC50 on CLC-0 E166W mutant (−140 mV) is 970 ± 130 µM; at CLC-0 E166W mutant (−160 mV) it was 550 ± 70 µM. For the same molecule, the block of current on CLC-0 E166L mutant (0.3 mM CPA, −160 mV) is around 60%.
For `CCCCCCCC(=O)O` [octanoate], the IC50 at CLC-0 E166G mutant (−40 mV) was found to be 225 ± 13 µM; on CLC-0 E166G mutant (−60 mV), 127 ± 8 µM; on CLC-0 E166G mutant (−80 mV), 85 ± 6 µM; on CLC-0 E166G mutant (−100 mV), 75 ± 6 µM; at CLC-0 E166G mutant (−120 mV), 82 ± 8 µM; at CLC-0 E166G mutant (−140 mV), 115 ± 14 µM. Besides, the IC50 at CLC-0 E166G mutant (−160 mV) amounted to 175 ± 19 µM; at CLC-0 E166L mutant (−40 mV) it was 342 ± 53 µM; on CLC-0 E166L mutant (−60 mV), 192 ± 22 µM; on CLC-0 E166L mutant (−80 mV) it was 106 ± 10 µM; at CLC-0 E166L mutant (−100 mV) it was 57 ± 5 µM; at CLC-0 E166L mutant (−120 mV) it was 32 ± 3 µM. Further, the IC50 was 18 ± 2 µM at CLC-0 E166L mutant (−140 mV); 11 ± 1 µM on CLC-0 E166L mutant (−160 mV); 19200 ± 3300 µM at CLC-0 E166W mutant (−80 mV); 13000 ± 2000 µM on CLC-0 E166W mutant (−100 mV); 8600 ± 1300 µM at CLC-0 E166W mutant (−120 mV); 5530 ± 870 µM at CLC-0 E166W mutant (−140 mV). In addition, the IC50 on CLC-0 E166W mutant (−160 mV) was 3500 ± 590 µM.

The record behind these values is article PMC2606940 (The Journal of General Physiology, 2009).
